This note sets out measurements from ChEMBL document CHEMBL1132464, “Specific nonpeptide photoprobes as tools for the structural study of the angiotensin II AT(1) receptor” (J Med Chem, 1999).

One test is filed under the species Oryctolagus cuniculus. The test can be described thus: The compound was evaluated for the inhibition of AII-induced contraction in the rabbit aorta strips. Format: functional. The gist of the method:
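Rabbit aortic rings (4 mm) in 37 °C organ baths, Krebs-Henseleit gassed O2/CO2 95/5, passive tension 2 g, isometric tension recorded; three to five antagonist concentrations, one per ring, against 3 nM AII contraction; IC50 = concentration halving AII response; mean of six experiments.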
One may read the IC50 as the concentration at which inhibition is half-maximal. A low value points to higher potency. Consider `CCCCc1ncc(CNc2cc(N=[N+]=[N-])ccc2C(=O)O)n1Cc1ccc(C(=O)O)cc1`, for which the IC50 stood at 6.3 nM.

On to `CCCCc1ncc(CNc2ccccc2C(=O)O)n1Cc1ccc(C(=O)NS(=O)(=O)c2ccccc2N=[N+]=[N-])cc1`, for which the IC50 stood at 3.5 nM.

On to `CCCCc1ncc(CNc2ccccc2C(=O)O)n1Cc1ccc(C(=O)NS(=O)(=O)c2ccccc2Cl)cc1`, for which the IC50 was 0.8 nM.

In the case of `CCCCc1ncc(CNc2ccccc2C(=O)O)n1Cc1ccc(C(=O)O)cc1`, the midpoint of inhibition, the IC50, lay at 3.6 nM.

In the next test the target is T1, Type-1 angiotensin II receptor A (Rattus norvegicus, UniProt P25095).
T1 sequence (P25095 whole entry): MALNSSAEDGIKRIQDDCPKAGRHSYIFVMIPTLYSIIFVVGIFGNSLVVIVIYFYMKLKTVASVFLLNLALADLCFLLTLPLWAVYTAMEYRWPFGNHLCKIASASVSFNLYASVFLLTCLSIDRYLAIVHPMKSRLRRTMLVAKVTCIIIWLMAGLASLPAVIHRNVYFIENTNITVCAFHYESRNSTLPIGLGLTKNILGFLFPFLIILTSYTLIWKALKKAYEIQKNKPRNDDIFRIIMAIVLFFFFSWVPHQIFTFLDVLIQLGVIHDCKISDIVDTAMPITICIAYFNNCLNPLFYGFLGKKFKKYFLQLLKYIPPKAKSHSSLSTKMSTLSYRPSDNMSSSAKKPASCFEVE
Briefly: The compound was evaluated for the inhibition of [125I]-Sar-AII binding to Angiotensin II receptor, type 1 from purified rat liver membranes. Format: cell membranes, Membrane. A digest of the protocol: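 Purified rat liver membranes (AT1 only), 10 μg protein/assay, competition against [125I]Sar1-AII tracer for 30 min at 30 °C in 50 mM phosphate pH 7.4, 5 mM MgCl2, 0.1 mg/mL bacitracin, 0.6% Me2SO, no BSA; triplicates; GF/C filtration; Ki via Ekins equation.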
Usually Ki stands for a dissociation constant, usually derived from enzyme kinetics or from competition with a known ligand. The molecule `CCCCc1ncc(CNc2cc(N=[N+]=[N-])ccc2C(=O)O)n1Cc1ccc(C(=O)O)cc1` gave a Ki of 22 nM.

Turning to `CCCCc1ncc(CNc2ccccc2C(=O)O)n1Cc1ccc(C(=O)NS(=O)(=O)c2ccccc2N=[N+]=[N-])cc1`, the affinity, expressed as Ki, was 1.5 nM.

Take `CCCCc1ncc(CNc2ccccc2C(=O)O)n1Cc1ccc(C(=O)NS(=O)(=O)c2ccccc2Cl)cc1`: the Ki turned out to be 2.5 nM.

Molecule `CCCCc1ncc(CNc2ccccc2C(=O)O)n1Cc1ccc(C(=O)O)cc1` registered a Ki of 12.1 nM.

Another test concerns the target T1, Type-1 angiotensin II receptor A. The test can be described thus: The compound was evaluated for the direct binding of tritiated compound to the recombinant Angiotensin II receptor, type 1 stably expressed in CHO cells. The format is cell-based. A digest of the protocol:
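Intact CHO cells stably expressing rat AT1A, grown to confluence (~5 × 10^5 cells/well), incubated 4 h at 4 °C with graded tritiated ligand in PBS pH 7.4, 5 mM MgCl2, 0.1 mg/mL bacitracin, 0.6% Me2SO; nonspecific binding with excess Sar1-AII or unlabeled nonpeptide; ice-cold washes, NaOH lysis, scintillation counting; Kd by Scatchard analysis, mean of four experiments.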
In general, Kd refers to the free concentration of one partner at which half of the binding sites on the other are occupied at equilibrium, for simple one-to-one binding. For `[3H]c1ccc(S(=O)(=O)NC(=O)c2ccc(Cn3c(CNc4ccccc4C(=O)O)cnc3CCCC)cc2)c(Cl)c1`, the Kd worked out at 1.3 nM.

As for `[3H]c1nc(CCCC)n(Cc2ccc(C(=O)O)cc2)c1C([3H])Nc1cc(N=[N+]=[N-])ccc1C(=O)O` (stereo not given), the Kd amounted to 11.8 nM.

Take `[3H]c1nc(CCCC)n(Cc2ccc(C(=O)O)cc2)c1CNc1ccccc1C(=O)O`: the Kd was determined as 3.5 nM.

For another test, the target named is T2, Type-1 angiotensin II receptor A (Rattus norvegicus) (UniProt P25095).
T2 sequence (whole entry): T1 sequence (P25095 whole entry)
Briefly: The compound was evaluated for irreversible binding to [125I]Sar-AII in CHO cells expressing the Angiotensin II receptor, type 1 with UV irradiation. The format is cell-based. The gist of the method:
(§1)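 CHO cells stably expressing rat AT1A receptor in 24-well clusters; incubated 4 h at 4 °C in dark with photoactivatable ligand (nonpeptide 50 or 10 nM; peptide azido probe 10 nM) in PBS pH 7.4, 5 mM MgCl2, 0.1 mg/mL bacitracin; washed, irradiated or not 5 min at 0 °C, 254 nm; two 30-min 30 °C dissociation incubations; remaining sites titrated with 5 nM [125I]Sar1-AII, 2 h, 4 °C; % of control, triplicates.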
Molecule `CCCCc1ncc(CNc2cc(N=[N+]=[N-])ccc2C(=O)O)n1Cc1ccc(C(=O)O)cc1` registered a Control of 64%.

For the molecule `CCCCc1ncc(CNc2ccccc2C(=O)O)n1Cc1ccc(C(=O)NS(=O)(=O)c2ccccc2N=[N+]=[N-])cc1`, the Control was 55%.

Another test addresses T2, Type-1 angiotensin II receptor A (Rattus norvegicus). Briefly: The compound was evaluated for irreversible binding to [125I]Sar-AII in CHO cells expressing the Angiotensin II receptor, type 1 without UV irradiation. Format: cell-based. The gist of the method: as §1
`CCCCc1ncc(CNc2cc(N=[N+]=[N-])ccc2C(=O)O)n1Cc1ccc(C(=O)O)cc1` returned a Control of 91%.

For `CCCCc1ncc(CNc2ccccc2C(=O)O)n1Cc1ccc(C(=O)NS(=O)(=O)c2ccccc2N=[N+]=[N-])cc1`, the Control amounted to 50%.
